ChEMBL document CHEMBL4020839, “Class I HDAC Inhibitors Display Different Antitumor Mechanism in Leukemia and Prostatic Cancer Cells Depending on Their p53 Status” (J Med Chem, 2018)
Active and inactive are the calls of the source. No cut-off for these calls is given here.

Key:
[1] = tested on: MV4-11; assay: Downregulation of HDAC6 protein expression in human MV4-11 cells at 5 uM after 24 hrs by Western blot analysis; assay type: functional, cell-based
Method in brief: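 MV4-11 cells treated 24 h at 0.25, 0.5, 1 and 2 μM, with 5 μM SAHA as reference. RIPA lysates normalized by BCA, run on 4–12% Bis-Tris gels, probed with primary antibodies at 1/1000 overnight at 4 °C. HDAC6 and acetylated histones/tubulin detected; actin as loading control. Representative of n = 2.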

[2] = biological target: T1, Histone deacetylase 1 (Homo sapiens, UniProt Q13547); assay: Inhibition of full length recombinant human C-terminal FLAG/His-tagged HDAC1 expressed in baculovirus expression system using Boc-Lys(acetyl)-AMC as substrate preincubated for 1 hr followed by substrate addition measured after 2 hrs by fluorescence assay
T1 sequence (Q13547 whole entry): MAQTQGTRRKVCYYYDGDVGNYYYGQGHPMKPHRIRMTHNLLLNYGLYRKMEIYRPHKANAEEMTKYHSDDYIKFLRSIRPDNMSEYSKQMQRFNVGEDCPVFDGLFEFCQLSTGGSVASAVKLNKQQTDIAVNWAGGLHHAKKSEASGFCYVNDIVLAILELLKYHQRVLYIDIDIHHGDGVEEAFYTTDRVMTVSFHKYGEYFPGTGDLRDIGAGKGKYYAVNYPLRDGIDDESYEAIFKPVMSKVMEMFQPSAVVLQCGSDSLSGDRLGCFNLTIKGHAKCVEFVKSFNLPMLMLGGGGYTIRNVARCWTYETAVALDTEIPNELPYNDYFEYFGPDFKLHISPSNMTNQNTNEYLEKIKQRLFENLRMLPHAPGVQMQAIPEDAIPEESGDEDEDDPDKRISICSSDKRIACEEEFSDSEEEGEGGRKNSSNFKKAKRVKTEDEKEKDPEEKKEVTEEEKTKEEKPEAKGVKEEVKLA
Method in brief: (§1)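 Recombinant HDAC incubated with serial compound dilutions at 30 °C for 1 h. Reaction run 2 h at 30 °C, stopped with developer containing trypsin and TSA. Fluorescence read after 30 min at 360/460 nm. Inhibition relative to control wells; IC50 from variable-slope fit.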

[3] = biological target: T2, Histone deacetylase 2 (Homo sapiens, UniProt Q92769); assay: Inhibition of full length recombinant human C-terminal FLAG/His-tagged HDAC2 expressed in baculovirus expression system using Boc-Lys(acetyl)-AMC as substrate preincubated for 1 hr followed by substrate addition measured after 2 hrs by fluorescence assay; method in brief: as §1
T2 sequence (Q92769 whole entry): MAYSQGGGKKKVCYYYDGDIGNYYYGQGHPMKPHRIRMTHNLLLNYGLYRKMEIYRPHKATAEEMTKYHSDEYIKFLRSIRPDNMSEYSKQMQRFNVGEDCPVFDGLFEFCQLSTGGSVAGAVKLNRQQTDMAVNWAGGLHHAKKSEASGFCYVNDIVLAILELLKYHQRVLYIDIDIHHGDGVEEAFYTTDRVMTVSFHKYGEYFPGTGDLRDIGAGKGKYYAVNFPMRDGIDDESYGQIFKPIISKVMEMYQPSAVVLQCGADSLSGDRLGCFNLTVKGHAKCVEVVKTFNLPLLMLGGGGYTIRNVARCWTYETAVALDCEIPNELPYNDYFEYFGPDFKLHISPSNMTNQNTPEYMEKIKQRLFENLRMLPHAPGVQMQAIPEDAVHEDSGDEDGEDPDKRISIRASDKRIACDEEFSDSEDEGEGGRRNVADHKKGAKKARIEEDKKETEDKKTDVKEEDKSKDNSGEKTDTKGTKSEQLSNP

[4] = biological target: T3, Histone deacetylase 3/Nuclear receptor corepressor 2 (HDAC3/NCoR2) (Homo sapiens, UniProt O15379); assay: Inhibition of full length recombinant human C-terminal His-tagged HDAC3/N-terminal GST-tagged NCOR2 co-expressed in baculovirus expression system using Boc-Lys(acetyl)-AMC as substrate preincubated for 1 hr followed by substrate addition measured after 2 hrs by fluorescence assay; method in brief: as §1
T3 sequence (O15379 whole entry): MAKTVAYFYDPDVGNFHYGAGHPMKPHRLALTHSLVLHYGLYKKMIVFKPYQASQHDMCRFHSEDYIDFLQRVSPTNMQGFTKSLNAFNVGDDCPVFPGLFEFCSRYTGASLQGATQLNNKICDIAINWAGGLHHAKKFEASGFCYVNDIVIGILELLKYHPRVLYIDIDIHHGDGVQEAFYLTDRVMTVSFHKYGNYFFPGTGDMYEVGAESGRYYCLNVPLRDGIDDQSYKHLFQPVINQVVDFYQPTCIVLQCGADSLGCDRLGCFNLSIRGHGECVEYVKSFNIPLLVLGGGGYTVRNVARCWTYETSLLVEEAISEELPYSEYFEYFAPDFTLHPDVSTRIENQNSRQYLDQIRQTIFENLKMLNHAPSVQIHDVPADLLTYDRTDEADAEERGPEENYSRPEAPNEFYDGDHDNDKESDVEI
T3 sequence (Q9Y618 whole entry, further chain): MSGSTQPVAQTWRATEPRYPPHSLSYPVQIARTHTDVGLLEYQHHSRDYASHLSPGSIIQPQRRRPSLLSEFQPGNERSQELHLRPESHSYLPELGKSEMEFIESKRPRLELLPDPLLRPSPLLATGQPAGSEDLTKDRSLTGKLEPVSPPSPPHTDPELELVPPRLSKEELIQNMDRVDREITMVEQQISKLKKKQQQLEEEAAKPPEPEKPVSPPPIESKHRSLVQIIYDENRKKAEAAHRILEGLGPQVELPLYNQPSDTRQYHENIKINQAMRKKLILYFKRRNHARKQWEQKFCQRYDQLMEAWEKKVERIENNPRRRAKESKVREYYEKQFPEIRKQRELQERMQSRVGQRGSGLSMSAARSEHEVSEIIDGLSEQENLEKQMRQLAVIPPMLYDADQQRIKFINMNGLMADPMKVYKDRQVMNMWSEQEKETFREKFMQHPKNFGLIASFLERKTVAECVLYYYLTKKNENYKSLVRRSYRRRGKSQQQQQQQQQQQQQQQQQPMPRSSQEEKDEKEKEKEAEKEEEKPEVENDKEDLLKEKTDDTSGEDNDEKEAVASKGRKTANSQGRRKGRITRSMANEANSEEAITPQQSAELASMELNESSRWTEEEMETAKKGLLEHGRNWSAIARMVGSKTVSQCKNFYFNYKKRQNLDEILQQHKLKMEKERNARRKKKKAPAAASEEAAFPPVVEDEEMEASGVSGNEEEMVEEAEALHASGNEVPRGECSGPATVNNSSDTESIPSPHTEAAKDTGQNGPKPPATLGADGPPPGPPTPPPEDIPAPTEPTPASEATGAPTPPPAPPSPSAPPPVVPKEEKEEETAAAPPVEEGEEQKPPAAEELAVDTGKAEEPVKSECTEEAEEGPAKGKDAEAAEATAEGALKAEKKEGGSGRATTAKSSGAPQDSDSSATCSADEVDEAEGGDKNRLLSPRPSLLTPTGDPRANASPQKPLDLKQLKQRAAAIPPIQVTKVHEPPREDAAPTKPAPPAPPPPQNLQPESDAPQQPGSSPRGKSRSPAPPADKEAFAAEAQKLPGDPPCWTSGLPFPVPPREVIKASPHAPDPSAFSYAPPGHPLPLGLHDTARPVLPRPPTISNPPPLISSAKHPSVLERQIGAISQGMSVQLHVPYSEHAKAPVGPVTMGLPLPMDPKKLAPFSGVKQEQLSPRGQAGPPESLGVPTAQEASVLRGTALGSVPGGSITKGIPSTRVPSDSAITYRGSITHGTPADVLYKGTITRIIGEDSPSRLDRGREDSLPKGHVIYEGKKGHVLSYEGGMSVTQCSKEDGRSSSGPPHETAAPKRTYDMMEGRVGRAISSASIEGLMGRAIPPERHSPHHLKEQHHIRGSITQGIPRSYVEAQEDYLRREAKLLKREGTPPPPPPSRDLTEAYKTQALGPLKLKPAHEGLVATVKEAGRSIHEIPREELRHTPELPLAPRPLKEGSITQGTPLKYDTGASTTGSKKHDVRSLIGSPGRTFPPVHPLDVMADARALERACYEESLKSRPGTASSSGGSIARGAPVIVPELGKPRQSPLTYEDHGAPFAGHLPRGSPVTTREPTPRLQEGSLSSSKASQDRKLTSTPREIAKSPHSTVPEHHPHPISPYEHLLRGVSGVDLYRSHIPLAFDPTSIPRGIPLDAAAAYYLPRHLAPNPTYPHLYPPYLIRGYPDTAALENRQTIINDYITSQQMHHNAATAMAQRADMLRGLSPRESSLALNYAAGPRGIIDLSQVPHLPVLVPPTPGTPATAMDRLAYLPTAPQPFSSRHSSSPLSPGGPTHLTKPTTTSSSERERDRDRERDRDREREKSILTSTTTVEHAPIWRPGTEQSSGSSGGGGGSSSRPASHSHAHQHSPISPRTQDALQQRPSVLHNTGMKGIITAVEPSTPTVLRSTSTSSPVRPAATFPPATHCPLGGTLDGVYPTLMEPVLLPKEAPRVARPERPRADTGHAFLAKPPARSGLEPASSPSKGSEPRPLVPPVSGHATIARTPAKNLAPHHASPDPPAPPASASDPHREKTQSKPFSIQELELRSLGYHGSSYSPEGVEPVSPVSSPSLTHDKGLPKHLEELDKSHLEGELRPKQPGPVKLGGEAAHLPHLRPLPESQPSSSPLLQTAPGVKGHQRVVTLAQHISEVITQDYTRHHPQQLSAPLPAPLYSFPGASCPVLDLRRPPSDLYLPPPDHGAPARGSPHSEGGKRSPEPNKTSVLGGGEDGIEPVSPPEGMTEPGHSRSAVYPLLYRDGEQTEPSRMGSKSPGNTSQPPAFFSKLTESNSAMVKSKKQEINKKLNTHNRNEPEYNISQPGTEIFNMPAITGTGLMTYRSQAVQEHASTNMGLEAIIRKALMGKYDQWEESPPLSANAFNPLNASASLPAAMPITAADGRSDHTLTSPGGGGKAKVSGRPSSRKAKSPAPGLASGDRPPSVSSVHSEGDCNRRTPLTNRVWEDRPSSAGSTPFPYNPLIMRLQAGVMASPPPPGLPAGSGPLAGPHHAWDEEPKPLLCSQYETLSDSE

[5] = biological target: T4, Protein deacetylase HDAC6 (Homo sapiens, UniProt Q9UBN7); assay: Inhibition of HDAC6 (unknown origin) using Boc-Lys(acetyl)-AMC as substrate preincubated for 1 hr followed by substrate addition measured after 2 hrs by fluorescence assay; method in brief: as §1
T4 sequence (Q9UBN7 whole entry): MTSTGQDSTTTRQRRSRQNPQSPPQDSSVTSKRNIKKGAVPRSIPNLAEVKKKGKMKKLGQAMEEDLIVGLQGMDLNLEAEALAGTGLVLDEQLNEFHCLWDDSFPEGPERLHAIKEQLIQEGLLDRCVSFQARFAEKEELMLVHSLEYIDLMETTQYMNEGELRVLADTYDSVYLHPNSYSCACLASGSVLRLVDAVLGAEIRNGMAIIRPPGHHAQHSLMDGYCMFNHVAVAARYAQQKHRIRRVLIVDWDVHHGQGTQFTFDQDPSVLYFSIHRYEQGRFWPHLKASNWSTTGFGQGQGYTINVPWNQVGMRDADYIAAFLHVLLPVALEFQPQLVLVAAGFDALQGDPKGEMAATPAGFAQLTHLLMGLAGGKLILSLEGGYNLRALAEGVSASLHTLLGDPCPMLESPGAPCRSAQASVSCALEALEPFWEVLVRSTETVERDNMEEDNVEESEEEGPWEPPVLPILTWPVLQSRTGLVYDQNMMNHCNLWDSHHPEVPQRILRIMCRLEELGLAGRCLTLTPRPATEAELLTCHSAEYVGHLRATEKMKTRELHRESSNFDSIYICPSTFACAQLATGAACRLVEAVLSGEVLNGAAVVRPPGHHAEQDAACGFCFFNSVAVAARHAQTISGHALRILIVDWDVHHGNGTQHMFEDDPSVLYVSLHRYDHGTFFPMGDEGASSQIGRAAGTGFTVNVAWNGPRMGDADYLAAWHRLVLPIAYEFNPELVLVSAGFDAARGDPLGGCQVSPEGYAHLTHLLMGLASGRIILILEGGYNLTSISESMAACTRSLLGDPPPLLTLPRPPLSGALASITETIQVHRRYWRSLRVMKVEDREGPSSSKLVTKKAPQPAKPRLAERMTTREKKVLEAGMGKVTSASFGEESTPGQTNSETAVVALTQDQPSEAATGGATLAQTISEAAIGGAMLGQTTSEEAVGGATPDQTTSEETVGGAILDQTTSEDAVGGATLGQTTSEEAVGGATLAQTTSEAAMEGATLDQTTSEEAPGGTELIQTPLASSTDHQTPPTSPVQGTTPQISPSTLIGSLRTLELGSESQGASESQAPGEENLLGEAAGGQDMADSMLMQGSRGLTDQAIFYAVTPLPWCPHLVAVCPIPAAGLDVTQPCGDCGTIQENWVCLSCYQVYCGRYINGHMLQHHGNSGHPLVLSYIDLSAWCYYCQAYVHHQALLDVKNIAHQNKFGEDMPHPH

[6] = tested on: MV4-11; assay: Antiproliferative activity against human MV4-11 cells after 48 hrs by CellTiter-Blue assay; assay type: functional, cell-based; details: MV4-11, 48 h
[7] = biological target: T2, Histone deacetylase 2; assay: (§2) Mixed-type inhibition of full length recombinant human C-terminal FLAG/His-tagged HDAC2 expressed in baculovirus expression system using Boc-Lys(acetyl)-AMC as substrate preincubated for 2 hrs followed by substrate addition measured after 2 hrs by Lineweaver-Burk plot analysis
Method in brief: (§3)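 Recombinant human HDAC2 or HDAC3 incubated 2 h at 30 °C with inhibitor at several concentrations in HDAC buffer. Serially diluted Boc-Lys(acetyl)-AMC added for 2 h, then quenched with 5 mg/mL trypsin and 1 μM TSA. Fluorescence read at 360/460 nm. Vmax and Km from Michaelis–Menten fits, shown as Lineweaver–Burk plots.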

[8] = biological target: Histone deacetylase 3/Nuclear receptor corepressor 2 (HDAC3/NCoR2) (Homo sapiens) (UniProt O15379+Q9Y618); assay: as §2, with “His-tagged HDAC3/N-terminal GST-tagged NCOR2 co-expressed” for “FLAG/His-tagged HDAC2 expressed”; method in brief: as §3
[9] = biological target: T3, Histone deacetylase 3/Nuclear receptor corepressor 2 (HDAC3/NCoR2); assay: Inhibition of full length recombinant human C-terminal His-tagged HDAC3/N-terminal GST-tagged NCOR2 co-expressed in baculovirus expression system using Boc-Lys(acetyl)-AMC as substrate preincubated for 90 mins followed by substrate addition measured after 2 hrs by fluorescence assay
[10] = biological target: T3, Histone deacetylase 3/Nuclear receptor corepressor 2 (HDAC3/NCoR2); assay: Inhibition of full length recombinant human C-terminal His-tagged HDAC3/N-terminal GST-tagged NCOR2 co-expressed in baculovirus expression system using Boc-Lys(acetyl)-AMC as substrate preincubated for 60 mins followed by substrate addition measured after 2 hrs by fluorescence assay
[11] = biological target: T3, Histone deacetylase 3/Nuclear receptor corepressor 2 (HDAC3/NCoR2); assay: Inhibition of full length recombinant human C-terminal His-tagged HDAC3/N-terminal GST-tagged NCOR2 co-expressed in baculovirus expression system using Boc-Lys(acetyl)-AMC as substrate preincubated for 30 mins followed by substrate addition measured after 2 hrs by fluorescence assay
[12] = biological target: T3, Histone deacetylase 3/Nuclear receptor corepressor 2 (HDAC3/NCoR2); assay: Inhibition of full length recombinant human C-terminal His-tagged HDAC3/N-terminal GST-tagged NCOR2 co-expressed in baculovirus expression system using Boc-Lys(acetyl)-AMC as substrate preincubated for 15 mins followed by substrate addition measured after 2 hrs by fluorescence assay
[13] = biological target: T2, Histone deacetylase 2; assay: Inhibition of full length recombinant human C-terminal FLAG/His-tagged HDAC2 expressed in baculovirus expression system using Boc-Lys(acetyl)-AMC as substrate preincubated for 90 mins followed by substrate addition measured after 2 hrs by fluorescence assay
Method in brief: (§4)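 Recombinant HDAC2 preincubated with serial compound dilutions at 30 °C for 15, 30, 60 or 90 min. Boc-Lys(acetyl)-AMC added and reaction run 2 h at 30 °C, then stopped with trypsin/TSA developer. Fluorescence read at 360/460 nm; IC50 from variable-slope fit of control-normalized inhibition.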

[14] = biological target: T2, Histone deacetylase 2; assay: Inhibition of full length recombinant human C-terminal FLAG/His-tagged HDAC2 expressed in baculovirus expression system using Boc-Lys(acetyl)-AMC as substrate preincubated for 60 mins followed by substrate addition measured after 2 hrs by fluorescence assay; method in brief: as §4
[15] = biological target: T2, Histone deacetylase 2; assay: Inhibition of full length recombinant human C-terminal FLAG/His-tagged HDAC2 expressed in baculovirus expression system using Boc-Lys(acetyl)-AMC as substrate preincubated for 30 mins followed by substrate addition measured after 2 hrs by fluorescence assay; method in brief: as §4
[16] = biological target: T2, Histone deacetylase 2; assay: Inhibition of full length recombinant human C-terminal FLAG/His-tagged HDAC2 expressed in baculovirus expression system using Boc-Lys(acetyl)-AMC as substrate preincubated for 15 mins followed by substrate addition measured after 2 hrs by fluorescence assay; method in brief: as §4
[17] = biological target: T1, Histone deacetylase 1; assay: Inhibition of full length recombinant human C-terminal FLAG/His-tagged HDAC1 expressed in baculovirus expression system using Boc-Lys(acetyl)-AMC as substrate preincubated for 90 mins followed by substrate addition measured after 2 hrs by fluorescence assay
Method in brief: (§5)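 Recombinant HDAC1 was preincubated with serially diluted inhibitor at 30 °C for the stated time. Boc-Lys(acetyl)-AMC was then added and the reaction ran 2 h at 30 °C. It was stopped with a trypsin/trichostatin A developer, and fluorescence was read 30 min later (ex 360/em 460 nm). Inhibition was taken relative to control wells, and IC50 came from a variable-slope log(inhibitor)–normalized response fit.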

[18] = biological target: T1, Histone deacetylase 1; assay: Inhibition of full length recombinant human C-terminal FLAG/His-tagged HDAC1 expressed in baculovirus expression system using Boc-Lys(acetyl)-AMC as substrate preincubated for 60 mins followed by substrate addition measured after 2 hrs by fluorescence assay; method in brief: as §5
[19] = biological target: T1, Histone deacetylase 1; assay: Inhibition of full length recombinant human C-terminal FLAG/His-tagged HDAC1 expressed in baculovirus expression system using Boc-Lys(acetyl)-AMC as substrate preincubated for 30 mins followed by substrate addition measured after 2 hrs by fluorescence assay
[20] = biological target: T1, Histone deacetylase 1; assay: Inhibition of full length recombinant human C-terminal FLAG/His-tagged HDAC1 expressed in baculovirus expression system using Boc-Lys(acetyl)-AMC as substrate preincubated for 15 mins followed by substrate addition measured after 2 hrs by fluorescence assay; method in brief: as §5

| Structure (SMILES) | IC50 [2] [nM] | IC50 [3] [nM] | IC50 [4] [nM] | IC50 [5] [nM] | other results |
| --- | --- | --- | --- | --- | --- |
| O=C(CCCCCCC(=O)Nc1ccccc1)NO |  |  |  |  | Activity [1]: Active |
| COc1ccc(C(=O)N[C@@H](Cc2c[nH]c3ccccc23)C(=O)NCc2ccc(C(=O)NNC3CCCC3)cc2)cc1 | > 5000 | > 5000 | > 5000 | > 100000 | EC50 [6]: > 20000 nM |
| CCCNNC(=O)/C=C/c1ccc(OC[C@H](Cc2c[nH]c3ccccc23)NC(=O)c2ccc(OC)cc2)cc1 | 28.9 | 283 | 2.82 | > 100000 | EC50 [6]: 243 nM |
| COc1ccc(C(=O)N[C@@H](Cc2c[nH]c3ccccc23)C(=O)NCc2ccc(C(=O)NNc3ccccc3)cc2)cc1 | > 5000 | > 5000 | > 5000 | > 100000 | EC50 [6]: > 20000 nM |
| CCCCCNNC(=O)c1ccc(CNC(=O)[C@H](Cc2c[nH]c3ccccc23)NC(=O)c2ccc(OC)cc2)cc1 | 29.8 | 332 | 10.9 | > 100000 |  |
| CCCCNNC(=O)c1ccc(CNC(=O)[C@H](Cc2c[nH]c3ccccc23)NC(=O)c2ccc(OC)cc2)cc1 | 53.7 | 193 | 16.5 | > 100000 |  |
| CCCNNC(=O)CCCCCCCNC(=O)[C@H](Cc1c[nH]c2ccccc12)NC(=O)c1ccc(OC)cc1 | 52.8 | 199 | 12.1 | > 100000 |  |
| CCCNNC(=O)CCCCCNC(=O)[C@H](Cc1c[nH]c2ccccc12)NC(=O)c1ccc(OC)cc1 | 80.2 | 209 | 12.4 | > 100000 |  |
| CCNNC(=O)c1ccc(CNC(=O)[C@H](Cc2c[nH]c3ccccc23)NC(=O)c2ccc(OC)cc2)cc1 | 95.5 | 88.8 | 34.9 | 393 |  |
| COc1ccc(C(=O)N[C@@H](Cc2c[nH]c3ccccc23)C(=O)NCc2ccc(C(=O)Nc3ccccc3N)cc2)cc1 |  |  |  | > 100000 | inhibition [7]: Active; inhibition [8]: Active; IC50 [9]: 135 nM; IC50 [10]: 184 nM; IC50 [11]: 433 nM; IC50 [12]: 939 nM; IC50 [13]: 121 nM; IC50 [14]: 169 nM; IC50 [15]: 252 nM; IC50 [16]: 348 nM; IC50 [17]: 34.5 nM; IC50 [18]: 49.8 nM; IC50 [19]: 64.9 nM; IC50 [20]: 99.9 nM |
| CCCNNC(=O)c1ccc(CNC(=O)[C@H](Cc2c[nH]c3ccccc23)NC(=O)c2ccc(OC)cc2)cc1 | 63.3 | 287 |  | > 100000 | inhibition [7]: Active; inhibition [8]: Active; IC50 [13]: 194 nM; IC50 [14]: 260 nM; IC50 [15]: 367 nM; IC50 [16]: 424 nM; IC50 [17]: 32.9 nM; IC50 [18]: 50.1 nM; IC50 [20]: 91.2 nM |
| CCCNNC(=O)CCCCCCNC(=O)[C@H](Cc1c[nH]c2ccccc12)NC(=O)c1ccc(OC)cc1 | 91.6 | 191 | 5.2 | > 100000 |  |
